Data from ChEMBL document CHEMBL1828568, “Novel imaging agents for β-amyloid plaque based on the N-benzoylindole core” (Bioorg Med Chem Lett, 2011).

Columns and labels:
[1] = test system: Stomach; experiment: Biodistribution in Kunming mouse stomach assessed per organ at 1 uCi, iv after 120 mins by gamma counting; assay type: ADME, organism-based; conditions: in vivo, 2 h
In short: (§1)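 Radioiodinated tracers given intravenously to normal mice; organs taken at 2, 15, 30, 60, 120 and 240 min after injection. Uptake expressed as % ID/g, mean ± SD of 5 mice; stomach values carry a table footnote.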

[2] = test system: Stomach; experiment: Biodistribution in Kunming mouse stomach assessed per organ at 1 uCi, iv after 240 mins by gamma counting; assay type: ADME, organism-based; conditions: in vivo, 4 h; in short: as §1
[3] = test system: Lung; experiment: Biodistribution in Kunming mouse lung at 1 uCi, iv after 60 mins by gamma counting; assay type: ADME, organism-based; conditions: in vivo, 1 h
In short: (§2)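 125I-labeled tracer given intravenously to normal mice. Organs and blood were sampled at 2, 15, 30, 60, 120 and 240 min after injection. Uptake is expressed as % ID/g, averaged over 5 mice ± SD.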

[4] = test system: Brain; experiment: Biodistribution in Kunming mouse brain at 1 uCi, iv after 60 mins by gamma counting; assay type: ADME, organism-based; conditions: in vivo, 1 h; in short: as §2
[5] = test system: Spleen; experiment: Biodistribution in Kunming mouse spleen at 1 uCi, iv after 240 mins by gamma counting; assay type: ADME, organism-based; conditions: in vivo, 4 h; in short: as §2
[6] = Octanol-phosphate buffer partition coefficient, log D of the compound at pH 7.4; assay type: physicochemical
In short: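 Radioiodinated tracer partitioned between n-octanol and PBS at pH 7.4; log D reported as mean ± SD.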

[7] = test system: Muscle tissue; experiment: Biodistribution in Kunming mouse muscle at 1 uCi, iv after 30 mins by gamma counting; assay type: ADME, organism-based; conditions: in vivo, 0.5 h; in short: as §2
[8] = test system: Spleen; experiment: Biodistribution in Kunming mouse spleen at 1 uCi, iv after 60 mins by gamma counting; assay type: ADME, organism-based; conditions: in vivo, 1 h; in short: as §1
[9] = test system: Liver; experiment: Biodistribution in Kunming mouse liver at 1 uCi, iv after 2 mins by gamma counting; assay type: ADME, organism-based; conditions: in vivo; in short: as §2
[10] = test system: Brain; experiment: Biodistribution in Kunming mouse brain at 1 uCi, iv after 15 mins by gamma counting; assay type: ADME, organism-based; conditions: in vivo, 0.25 h; in short: as §2
[11] = test system: Liver; experiment: Biodistribution in Kunming mouse liver at 1 uCi, iv after 120 mins by gamma counting; assay type: ADME, organism-based; conditions: in vivo, 2 h; in short: as §2
[12] = test system: Kidney; experiment: Biodistribution in Kunming mouse kidney at 1 uCi, iv after 240 mins by gamma counting; assay type: ADME, organism-based; conditions: in vivo, 4 h; in short: as §2
[13] = test system: Brain; experiment: Biodistribution in Kunming mouse brain at 1 uCi, iv after 120 mins by gamma counting; assay type: ADME, organism-based; conditions: in vivo, 2 h; in short: as §2
[14] = test system: Spleen; experiment: Biodistribution in Kunming mouse spleen at 1 uCi, iv after 30 mins by gamma counting; assay type: ADME, organism-based; conditions: in vivo, 0.5 h; in short: as §2
[15] = test system: Kidney; experiment: Biodistribution in Kunming mouse kidney at 1 uCi, iv after 15 mins by gamma counting; assay type: ADME, organism-based; conditions: in vivo, 0.25 h; in short: as §2
[16] = test system: Kidney; experiment: Biodistribution in Kunming mouse kidney at 1 uCi, iv after 2 mins by gamma counting; assay type: ADME, organism-based; conditions: in vivo; in short: as §2
[17] = test system: Spleen; experiment: Biodistribution in Kunming mouse spleen at 1 uCi, iv after 120 mins by gamma counting; assay type: ADME, organism-based; conditions: in vivo, 2 h; in short: as §2
[18] = test system: Lung; experiment: Biodistribution in Kunming mouse lung at 1 uCi, iv after 240 mins by gamma counting; assay type: ADME, organism-based; conditions: in vivo, 4 h; in short: as §2
[19] = test system: Blood; experiment: Biodistribution in Kunming mouse blood at 1 uCi, iv after 240 mins by gamma counting; assay type: ADME, organism-based; conditions: in vivo, 4 h; in short: as §2
[20] = test system: Kidney; experiment: Biodistribution in Kunming mouse kidney at 1 uCi, iv after 30 mins by gamma counting; assay type: ADME, organism-based; conditions: in vivo, 0.5 h; in short: as §2
[21] = test system: Lung; experiment: Biodistribution in Kunming mouse lung at 1 uCi, iv after 15 mins by gamma counting; assay type: ADME, organism-based; conditions: in vivo, 0.25 h; in short: as §2
[22] = test system: Heart; experiment: Biodistribution in Kunming mouse heart at 1 uCi, iv after 2 mins by gamma counting; assay type: ADME, organism-based; conditions: in vivo; in short: as §2
[23] = test system: Heart; experiment: Biodistribution in Kunming mouse heart at 1 uCi, iv after 30 mins by gamma counting; assay type: ADME, organism-based; conditions: in vivo, 0.5 h; in short: as §2
[24] = test system: Blood; experiment: Biodistribution in Kunming mouse blood at 1 uCi, iv after 120 mins by gamma counting; assay type: ADME, organism-based; conditions: in vivo, 2 h; in short: as §2
[25] = test system: Lung; experiment: Biodistribution in Kunming mouse lung at 1 uCi, iv after 2 mins by gamma counting; assay type: ADME, organism-based; conditions: in vivo; in short: as §2
[26] = test system: Stomach; experiment: Biodistribution in Kunming mouse stomach assessed per organ at 1 uCi, iv after 60 mins by gamma counting; assay type: ADME, organism-based; conditions: in vivo, 1 h; in short: as §1
[27] = test system: Blood; experiment: Biodistribution in Kunming mouse blood at 1 uCi, iv after 60 mins by gamma counting; assay type: ADME, organism-based; conditions: in vivo, 1 h; in short: as §2
[28] = test system: Blood; experiment: Biodistribution in Kunming mouse blood at 1 uCi, iv after 30 mins by gamma counting; assay type: ADME, organism-based; conditions: in vivo, 0.5 h; in short: as §2
[29] = test system: Brain; experiment: Biodistribution in Kunming mouse brain at 1 uCi, iv after 2 mins by gamma counting; assay type: ADME, organism-based; conditions: in vivo; in short: as §2
[30] = test system: Muscle tissue; experiment: Biodistribution in Kunming mouse muscle at 1 uCi, iv after 60 mins by gamma counting; assay type: ADME, organism-based; conditions: in vivo, 1 h; in short: as §2
[31] = test system: Heart; experiment: Biodistribution in Kunming mouse heart at 1 uCi, iv after 120 mins by gamma counting; assay type: ADME, organism-based; conditions: in vivo, 2 h; in short: as §2
[32] = test system: Muscle tissue; experiment: Biodistribution in Kunming mouse muscle at 1 uCi, iv after 240 mins by gamma counting; assay type: ADME, organism-based; conditions: in vivo, 4 h; in short: as §2
[33] = test system: Liver; experiment: Biodistribution in Kunming mouse liver at 1 uCi, iv after 15 mins by gamma counting; assay type: ADME, organism-based; conditions: in vivo, 0.25 h; in short: as §2
[34] = test system: Blood; experiment: Biodistribution in Kunming mouse blood at 1 uCi, iv after 2 mins by gamma counting; assay type: ADME, organism-based; conditions: in vivo; in short: as §2
[35] = test system: Heart; experiment: Biodistribution in Kunming mouse heart at 1 uCi, iv after 240 mins by gamma counting; assay type: ADME, organism-based; conditions: in vivo, 4 h; in short: as §2
[36] = test system: Heart; experiment: Biodistribution in Kunming mouse heart at 1 uCi, iv after 15 mins by gamma counting; assay type: ADME, organism-based; conditions: in vivo, 0.25 h; in short: as §2
[37] = test system: Kidney; experiment: Biodistribution in Kunming mouse kidney at 1 uCi, iv after 120 mins by gamma counting; assay type: ADME, organism-based; conditions: in vivo, 2 h; in short: as §2
[38] = test system: Stomach; experiment: Biodistribution in Kunming mouse stomach assessed per organ at 1 uCi, iv after 15 mins by gamma counting; assay type: ADME, organism-based; conditions: in vivo, 0.25 h; in short: as §1
[39] = test system: Brain; experiment: Biodistribution in Kunming mouse brain at 1 uCi, iv after 30 mins by gamma counting; assay type: ADME, organism-based; conditions: in vivo, 0.5 h; in short: as §2
[40] = test system: Muscle tissue; experiment: Biodistribution in Kunming mouse muscle at 1 uCi, iv after 2 mins by gamma counting; assay type: ADME, organism-based; conditions: in vivo; in short: as §2
[41] = test system: Spleen; experiment: Biodistribution in Kunming mouse spleen at 1 uCi, iv after 15 mins by gamma counting; assay type: ADME, organism-based; conditions: in vivo, 0.25 h; in short: as §2
[42] = test system: Muscle tissue; experiment: Biodistribution in Kunming mouse muscle at 1 uCi, iv after 120 mins by gamma counting; assay type: ADME, organism-based; conditions: in vivo, 2 h; in short: as §2
[43] = test system: Heart; experiment: Biodistribution in Kunming mouse heart at 1 uCi, iv after 60 mins by gamma counting; assay type: ADME, organism-based; conditions: in vivo, 1 h; in short: as §2
[44] = test system: Lung; experiment: Biodistribution in Kunming mouse lung at 1 uCi, iv after 30 mins by gamma counting; assay type: ADME, organism-based; conditions: in vivo, 0.5 h; in short: as §2
[45] = test system: Blood; experiment: Biodistribution in Kunming mouse blood at 1 uCi, iv after 15 mins by gamma counting; assay type: ADME, organism-based; conditions: in vivo, 0.25 h; in short: as §2
[46] = test system: Muscle tissue; experiment: Biodistribution in Kunming mouse muscle at 1 uCi, iv after 15 mins by gamma counting; assay type: ADME, organism-based; conditions: in vivo, 0.25 h; in short: as §2
[47] = test system: Brain; experiment: Biodistribution in Kunming mouse brain at 1 uCi, iv after 240 mins by gamma counting; assay type: ADME, organism-based; conditions: in vivo, 4 h; in short: as §2
[48] = test system: Liver; experiment: Biodistribution in Kunming mouse liver at 1 uCi, iv after 30 mins by gamma counting; assay type: ADME, organism-based; conditions: in vivo, 0.5 h; in short: as §2
[49] = test system: Kidney; experiment: Biodistribution in Kunming mouse kidney at 1 uCi, iv after 60 mins by gamma counting; assay type: ADME, organism-based; conditions: in vivo, 1 h; in short: as §2
[50] = test system: Stomach; experiment: Biodistribution in Kunming mouse stomach assessed per organ at 1 uCi, iv after 2 mins by gamma counting; assay type: ADME, organism-based; conditions: in vivo; in short: as §1
[51] = test system: Stomach; experiment: Biodistribution in Kunming mouse stomach assessed per organ at 1 uCi, iv after 30 mins by gamma counting; assay type: ADME, organism-based; conditions: in vivo, 0.5 h; in short: as §1
[52] = test system: Lung; experiment: Biodistribution in Kunming mouse lung at 1 uCi, iv after 120 mins by gamma counting; assay type: ADME, organism-based; conditions: in vivo, 2 h; in short: as §2
[53] = test system: Liver; experiment: Biodistribution in Kunming mouse liver at 1 uCi, iv after 60 mins by gamma counting; assay type: ADME, organism-based; conditions: in vivo, 1 h; in short: as §2
[54] = test system: Spleen; experiment: Biodistribution in Kunming mouse spleen at 1 uCi, iv after 2 mins by gamma counting; assay type: ADME, organism-based; conditions: in vivo; in short: as §2
[55] = test system: Liver; experiment: Biodistribution in Kunming mouse liver at 1 uCi, iv after 240 mins by gamma counting; assay type: ADME, organism-based; conditions: in vivo, 4 h; in short: as §2

COc1ccc(/C=C/C(=O)n2ccc3cc([125I])ccc32)cc1
Drug uptake [1]: 5.31 %ID
Drug uptake [2]: 4.14 %ID
Drug uptake [3]: 6.39 % ID/g
Drug uptake [4]: 1.04 % ID/g
Drug uptake [5]: 4.45 % ID/g
logD [6]: 2.32
Drug uptake [7]: 1.63 % ID/g
Drug uptake [8]: 7.16 % ID/g
Drug uptake [9]: 24.76 % ID/g
Drug uptake [10]: 2.29 % ID/g
Drug uptake [11]: 9.3 % ID/g
Drug uptake [12]: 4.05 % ID/g
Drug uptake [13]: 0.42 % ID/g
Drug uptake [14]: 7.12 % ID/g
Drug uptake [15]: 9.31 % ID/g
Drug uptake [16]: 12.01 % ID/g
Drug uptake [17]: 6.18 % ID/g
Drug uptake [18]: 2.95 % ID/g
Drug uptake [19]: 2.78 % ID/g
Drug uptake [20]: 8.21 % ID/g
Drug uptake [21]: 11.13 % ID/g
Drug uptake [22]: 12.64 % ID/g
Drug uptake [23]: 2.45 % ID/g
Drug uptake [24]: 3.12 % ID/g
Drug uptake [25]: 21.76 % ID/g
Drug uptake [26]: 5 %ID
Drug uptake [27]: 3.79 % ID/g
Drug uptake [28]: 4.9 % ID/g
Drug uptake [29]: 2.19 % ID/g
Drug uptake [30]: 1.3 % ID/g
Drug uptake [31]: 1.21 % ID/g
Drug uptake [32]: 0.92 % ID/g
Drug uptake [33]: 18.05 % ID/g
Drug uptake [34]: 13.91 % ID/g
Drug uptake [35]: 1.17 % ID/g
Drug uptake [36]: 3.52 % ID/g
Drug uptake [37]: 4.21 % ID/g
Drug uptake [38]: 4.06 %ID
Drug uptake [39]: 1.6 % ID/g
Drug uptake [40]: 2.73 % ID/g
Drug uptake [41]: 8.04 % ID/g
Drug uptake [42]: 0.65 % ID/g
Drug uptake [43]: 1.53 % ID/g
Drug uptake [44]: 9.05 % ID/g
Drug uptake [45]: 5.82 % ID/g
Drug uptake [46]: 2.62 % ID/g
Drug uptake [47]: 0.21 % ID/g
Drug uptake [48]: 14.05 % ID/g
Drug uptake [49]: 5.71 % ID/g
Drug uptake [50]: 0.71 %ID
Drug uptake [51]: 4.92 %ID
Drug uptake [52]: 4.31 % ID/g
Drug uptake [53]: 12.3 % ID/g
Drug uptake [54]: 6 % ID/g
Drug uptake [55]: 7.65 % ID/g
